PREPL inhibitor: human PREPL enzyme inhibition; Q4J6C6; recombinant PREPL, fluorescence polarization activity-based probe; inhibition, % at 5.96 µM; 320,000 tested, 0.68% active; AID 2751; in the data active = inhibition above about 43%;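 also: 0% = enzyme with DMSO and 100% = wells lacking enzyme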
Target sequence (Q4J6C6 whole entry, looked up): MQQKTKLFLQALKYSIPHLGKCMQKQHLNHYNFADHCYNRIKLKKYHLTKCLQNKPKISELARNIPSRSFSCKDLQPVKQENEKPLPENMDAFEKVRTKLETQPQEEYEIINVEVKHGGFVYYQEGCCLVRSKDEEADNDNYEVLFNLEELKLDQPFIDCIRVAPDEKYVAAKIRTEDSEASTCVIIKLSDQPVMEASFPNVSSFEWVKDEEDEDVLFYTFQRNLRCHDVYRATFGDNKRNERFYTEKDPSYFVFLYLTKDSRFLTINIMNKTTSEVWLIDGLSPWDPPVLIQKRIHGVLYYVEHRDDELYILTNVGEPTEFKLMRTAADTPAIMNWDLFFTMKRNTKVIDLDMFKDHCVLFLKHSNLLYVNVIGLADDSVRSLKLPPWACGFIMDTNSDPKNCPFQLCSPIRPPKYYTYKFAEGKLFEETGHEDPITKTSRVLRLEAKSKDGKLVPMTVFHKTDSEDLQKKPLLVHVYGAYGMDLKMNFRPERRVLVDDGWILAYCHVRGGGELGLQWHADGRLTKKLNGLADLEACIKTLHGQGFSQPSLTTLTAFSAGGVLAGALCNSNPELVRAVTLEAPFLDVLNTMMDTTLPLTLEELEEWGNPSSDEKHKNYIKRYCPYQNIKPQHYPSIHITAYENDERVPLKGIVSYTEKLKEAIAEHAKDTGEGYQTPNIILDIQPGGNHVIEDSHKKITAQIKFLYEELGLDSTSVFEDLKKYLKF
CSN inh: inhibitors of human CSN-mediated cullin deneddylation. AID 651999. 360,000 tested, 0.38% active. Purified CSN, SCF-Nedd8-OG deneddylation, fluorescence polarization. inhibition, % at 12.5 µM;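 active = pattern-corrected inhibition above about 35%, with an unprinted fluorescence ratio check between 0.5 and 1.5, limit read from the data, passing the limit was not always enough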;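 also: 0% = enzyme with substrate and 100% = substrate without enzyme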
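test system = HEK293T-derived human Csn5 enzyme | amount = 0.24 nM Csn5 enzyme, final concentration | medium = Tris/NaCl/DTT buffer, pH 7.5 | schedule = 90 min reaction at room temperature | signal = FP | evaluation = inhibition of Csn5 cleavage, % | compound dosing = single dose of 12.5 µM compound with 0.25% DMSO | probe or stimulus = 10 nM SCFSkp2-Nedd8OG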
Rpn11 inh: blocks the human proteasome subunit Rpn11 | O00487 | human 26S proteasome, Ub4-pepOG fluorescence polarization; 20S core pre-blocked with epoxomicin | inhibition, % at 20 µM | 360,000 tested, 0.59% active | AID 588493;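 active = inhibition at 20 µM, scaled to each plate's controls, above about 33%, limit read from the data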
Neddylation inh: inhibitors of human cullin neddylation. 360,000 tested, 0.58% active. TR-FRET cullin neddylation, biochemical. inhibition, % at 25 µM; in the data active = inhibition above about 36%
HNF4A DNA FP: change in binding of human HNF4 alpha to DNA | activity change, % at 10 µM | 360,000 tested, 0.3% active | HNF4a-FITC DNA binding, fluorescence polarization, 1 h | AID 1224865; in the data active = activity change above about 30%, passing the limit was not always enough
TbMetRS inhib: Trypanosoma brucei MetRS inhibition; 360,000 tested, 0.4% active; inhibition, % at 11.9 µM; purified T. brucei MetRS, ATP depletion, Kinase-Glo luminescence;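 active = inhibition above a per-plate cutoff of the control wells' mean inhibition plus 3 SD, cut at about 5.5% in these data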;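 also: 0% = DMSO wells median and 100% = median of wells with control inhibitor compound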
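technique = Kinase-Glo luminescence, ATP depletion format | system = purified MetRS (methionyl-tRNA synthetase) enzyme from Trypanosoma brucei | timing = 15 min preincubation, 2 h reaction, all 25 °C | evaluation = percent inhibition versus plate control medians | dosing = single dose, 11.9 µM final nominal, 0.9% final DMSO | also added = substrates ATP, L-methionine and bulk Escherichia coli tRNA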
Neddyl conf: confirmation of human cullin neddylation inhibitors; shares compounds with Neddylation inh; TR-FRET cullin neddylation biochemical assay; calls only at 25 µM; 1,800 tested, 13% active; in the data active = inhibition above about 40%;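 also: neddylation substrate is the cullin 1 ring ligase complex with SKP2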
* = called active by the depositor; i = inactive; nt = no result given; + = active, no number; ! = not active in a repeat. Compounds with a hit are over-represented: about 2.4% of the library has one in this group of screens.

SMILES	PREPL inhibitor	CSN inh	Rpn11 inh	Neddylation inh	HNF4A DNA FP	TbMetRS inhib	Neddyl conf
COc1ccc(C2=NN(C(=O)CCC(=O)O)C(c3cccs3)C2)cc1 (stereo unspecified)	9	3	5	23	2	-1	nt
CCOc1ccc(NC(=O)C/C(C)=N/NC(=O)c2cnccn2)cc1	nt	-2	-1	9	1	0	nt
Cc1ccc2cc3cc(C(=O)NCCCN4CCc5ccccc5C4)oc3nc2c1	-7	4	10	57*	1	0	+
Cn1ccc2c(-c3cncc4ccccc34)cc3c(c21)C1CCC3O1 (stereo unspecified)	nt	-5	2	46*	6	-2	+
COc1ccc(C)c2sc(N(CCCN(C)C)C(=O)c3ccc4c(c3)OCCO4)nc12	13	-5	-8	3	1	0	nt
CCc1cccc(NC(=O)COC(=O)CSc2ccc(C)cc2)c1	nt	-4	0	-1	-1	0	nt
CC(=O)Oc1ccc(-c2ccc(C(=O)OCC(=O)N(C)CC(=O)Nc3ccccc3Cl)cc2)cc1	1	0	4	56*	-1	0	i
O=C(NCc1ccco1)c1cnn2c(C(F)(F)F)cc(-c3ccccc3)nc12	23	-7	0	42*	-5	0	i
Cn1c(N/N=C/c2cc3ccccc3nc2Cl)nc2ccccc21	23	11	10	6	60*	0	nt
CCC(=O)Nc1ccc(S(=O)(=O)NC[C@H]2O[C@@H](n3cnc4c(=O)[nH]c(N)nc43)[C@H](O)[C@@H]2O)cc1	nt	1	-5	1	-1	-1	nt
CCN(CC)c1ccc(NC(=O)Nc2cccc3ccccc23)cc1	10	4	-2	44*	-23	0	i
CCc1nc2ccc(C(=O)N(C)CCN(C)C)cn2c1N(CC)C(=O)NCCc1ccccc1	nt	-2	0	7	-4	0	nt
CCNC(=O)COC(=O)c1ccc(-c2nc3ccccc3s2)s1	-13	-1	-6	56*	1	-1	i
Cc1nc2c(C#N)cnn2c2c1CCN2CC1CCCO1 (stereo unspecified)	3	11	5	43*	-2	0	i
O=C1OCc2nc3cc4c(cc3c(-c3ccc(F)cc3)c21)OCO4	-3	6	0	52*	4	0	i
CCCC(C(=O)NC1CCCC1)N(CC1CCCO1)C(=O)c1snc(C(N)=O)c1N (stereo unspecified)	18	4	1	41*	4	0	i
COC(=O)[C@]12CCCCC=C1N(CCc1ccc(OC)c(OC)c1)C(=O)[C@H](CC(=O)N1CCN(C(=O)c3ccco3)CC1)C2	nt	6	nt	2	-3	-1	nt
CN(CC(=O)Nc1ccccc1Br)C(=O)c1sccc1-c1ccccc1	-3	-5	-5	10	0	-1	nt
Cn1c(NCCOc2ccccc2Cl)nc2cc(-c3ccc(F)cc3)sc2c1=O	nt	-2	3	-40	0	0	nt
O=C(NNC1=Nc2ccccc2SC1)c1cccc([N+](=O)[O-])c1	2	-7	4	43*	3	1	i
OC[C@@H]1CCCN1Cc1cn(-c2ccccc2)nc1-c1ccc2c(c1)OCO2	-8	4	-10	40*	-1	-1	i
COc1cc2c(cc1O)C(Cc1ccc(O)cc1)[N+](C)([O-])CC2 (stereo unspecified)	-8	1	5	2	1	0	nt
Oc1ccc(C=NNc2nc3ccccc3s2)c(O)c1	nt	1	2	36	-2	0	nt
CCCNC(=O)C1(C)CCN(C(=O)c2cccc(Cl)c2)C1 (stereo unspecified)	nt	0	-3	-2	0	0	nt
COc1ccc(N2c3ccccc3CN(Cc3ccccc3)[C@@H](C)[C@H]2Cc2cccnc2)cc1	nt	-3	4	-9	-3	-2	nt
COc1ccc(CNC(=O)COC(=O)CCCOc2ccc(Cl)cc2Cl)cc1	-21	0	-1	9	0	0	nt
CCOC(=O)/C(C#N)=C/c1c(Oc2cccc(C)c2)nc2c(C)cccn2c1=O	8	3	29	nt	30	0	nt
O=C(Nc1ccc(Cl)cc1)c1nc[nH]c1C(=O)N1CCN(c2ccccc2)CC1	24	0	0	nt	2	0	nt

Screens from PubChem.
